# Assay results gathered from unrelated publications.
# Each line is one published result; the experiments were not run side by side.
# Target: Ephrin type-B receptor 2 (EPHB2, Homo sapiens, UniProt P29323)
# Sequence (P29323 1-1055, as in one of the studies): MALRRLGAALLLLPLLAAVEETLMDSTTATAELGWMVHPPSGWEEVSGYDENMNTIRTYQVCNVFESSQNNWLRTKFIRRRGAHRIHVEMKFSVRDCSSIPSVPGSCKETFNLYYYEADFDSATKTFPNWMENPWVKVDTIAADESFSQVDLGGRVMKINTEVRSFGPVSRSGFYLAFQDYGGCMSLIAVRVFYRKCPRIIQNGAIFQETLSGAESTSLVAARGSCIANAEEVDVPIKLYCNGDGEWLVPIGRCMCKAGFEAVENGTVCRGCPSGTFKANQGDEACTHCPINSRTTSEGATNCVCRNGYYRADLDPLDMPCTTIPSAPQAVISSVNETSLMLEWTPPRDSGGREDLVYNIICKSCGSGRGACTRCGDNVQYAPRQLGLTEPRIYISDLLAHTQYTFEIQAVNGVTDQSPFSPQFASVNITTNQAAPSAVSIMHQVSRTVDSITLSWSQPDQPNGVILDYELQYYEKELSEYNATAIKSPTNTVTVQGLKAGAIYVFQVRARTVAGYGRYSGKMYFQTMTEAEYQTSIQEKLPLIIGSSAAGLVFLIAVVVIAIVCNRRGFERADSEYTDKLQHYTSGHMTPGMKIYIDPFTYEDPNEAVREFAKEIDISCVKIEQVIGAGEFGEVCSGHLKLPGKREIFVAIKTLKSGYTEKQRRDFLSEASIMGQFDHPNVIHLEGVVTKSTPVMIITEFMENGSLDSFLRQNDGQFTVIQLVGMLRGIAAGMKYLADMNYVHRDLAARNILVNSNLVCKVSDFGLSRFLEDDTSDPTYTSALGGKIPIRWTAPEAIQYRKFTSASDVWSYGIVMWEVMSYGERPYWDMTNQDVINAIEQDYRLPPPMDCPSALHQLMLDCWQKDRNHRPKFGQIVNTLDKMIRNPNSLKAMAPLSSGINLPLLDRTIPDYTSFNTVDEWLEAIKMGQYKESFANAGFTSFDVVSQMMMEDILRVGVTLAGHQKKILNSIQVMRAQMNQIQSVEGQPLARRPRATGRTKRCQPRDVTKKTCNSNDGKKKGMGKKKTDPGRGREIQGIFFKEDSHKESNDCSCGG
SMILES,observed,technique,concentration,remaining binding [%]
O=C(NCC1CCOCC1)c1n[nH]cc1NC(=O)c1c(F)cccc1F,binding,competition with immobilised ligand,1 µM,98
CN(CCCC(F)(F)F)c1nccc(-c2cnn3ncccc23)n1,binding,,1 µM,84
COc1cnc(Nc2cccc(S(N)(=O)=O)c2)nc1N1CCN(c2ccccc2)C(=O)C1,binding,competition with immobilised ligand,1 µM,99
N[C@H]1CCN(c2nccc(-c3cnn4ncccc34)n2)C1,binding,,1 µM,100
O=C(c1ccc(Nc2ncc(Cl)c(-c3ccc(Cl)s3)n2)cc1)N1CCC(N2CCCC2)CC1,binding,competition with immobilised ligand,1 µM,88
COc1ccc2c(c1)O[C@@H](c1ccc(OC)c(OC)c1)C[C@H]2NC(=O)C1(c2ccc3c(c2)OC(F)(F)O3)CC1,cell-free assay,competition with immobilised ligand,1 µM,100
O=C(c1ccc(Nc2nccc(-c3cc4ccccc4s3)n2)cc1)N1CCC(N2CCCC2)CC1,binding,competition with immobilised ligand,1 µM,100
Cn1cc(Cl)c2c(Oc3c(F)cc(Nc4cc(Cl)nc(N)n4)cc3F)ccnc21,cell-free assay,competition with immobilised ligand,0.1 µM,100
CN(C)c1nccc(-c2cnn3ncccc23)n1,binding,,1 µM,71
C[C@@H]1CN(c2cc(-c3n[nH]c4ccc(OC5(C)CC5)cc34)ncn2)C[C@H](C)O1,cell-free assay,competition with immobilised ligand,0.1 µM,90
C[C@H]1CCN(c2nccc(-c3cnn4ncccc34)n2)C1,binding,,1 µM,0
CO[C@@H](C)c1c(Nc2ccc([C@H](N(C)C(=O)C3CCS(=O)(=O)CC3)C(F)(F)F)cc2)cnc2cc(Cl)nn12,cell-free assay,competition with immobilised ligand,1 µM,76
O=C(NCCCN1CCOCC1)c1ccc(Nc2ncc(Cl)c(-c3ccc(Cl)s3)n2)cc1,binding,competition with immobilised ligand,1 µM,100
CN(c1nccc(-c2cnn3ncccc23)n1)C1CC1,binding,,1 µM,100
COc1ncc2cc3ccccc3nc2c1C#N,cell-free assay,competition with immobilised ligand,5 µM,99
O=C(O)[C@H]1[C@H](Cn2nnc3ccccc3c2=O)CC[C@@H]1C(=O)c1ccc(OCCC2CCOCC2)cc1,cell-free assay,competition with immobilised ligand,1 µM,100
CN(C)c1ncc(F)c(-c2cnn3ncccc23)n1,binding,,1 µM,100
O=C(NC[C@@H]1[C@H]2CN(C(=O)OCc3cc(C(F)(F)F)cc(C(F)(F)F)c3)C[C@@H]12)c1ccc2[nH]nnc2c1,cell-free assay,competition with immobilised ligand,1 µM,100
Nc1ncc2c(n1)-c1c([nH]c3ccc(C#CC4CC4)cc13)CCCC2,binding,competition with immobilised ligand,1 µM,90
